Laboratory results: article PMC3947005 (Cancer research, 2013)

Experiments:
pERK in sMPNST cells = assay: Phospho-ERK Western blot; format: cell-based, mouse; conditions: 10 µM for 30 minutes
Summary of the method: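 Mouse sMPNST cells treated with test compound at 10 µM for 30 min, then trypsinized and lysed in RIPA buffer. Lysates run on 5–20% SDS-PAGE gels and immunoblotted for phospho-ERK and total ERK, with αTubulin or GAPDH as loading reference.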

[1] = tested on: MPNSTs from the cis-Nf1+/-;p53+/- mouse model; conditions: ref [7], [44]; cited from earlier work
sMPNST cells = assay: CellTiter-Glo ATP luminescence assay, dose response; format: cell-based, mouse; conditions: rapamycin alone
pS6 in sMPNST cells = assay: pS6 Western blot; format: cell-based, mouse; conditions: 0.05 µM (50 nM) for 30 or 60 min
Summary of the method: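 Mouse sMPNST cells exposed to test compound at 0.05 µM (50 nM) for 30 or 60 min. Cells collected, trypsinized and lysed in RIPA buffer. Lysates resolved on 5–20% SDS-PAGE gels and probed for phospho-S6.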

pAKT in sMPNST cells = assay: Phospho-AKT Western blot; format: cell-based, mouse; conditions: 20 µM for 30 or 60 minutes
Summary of the method: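 Mouse sMPNST cells exposed to a PI3K-inhibitor test compound at 20 µM for 30 or 60 min. Cells collected, trypsinized and lysed in RIPA buffer. Lysates resolved on 5–20% SDS-PAGE gels and immunoblotted for phospho-AKT and total AKT, with αTubulin or GAPDH as loading reference.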

N#CC(=C(/N)Sc1ccccc1N)/C(C#N)=C(/N)Sc1ccccc1N [U0126]
Phospho-ERK inhibition (pERK in sMPNST cells): verified by Western blotting

c1cc(CN2CCCNCCNCCCNCC2)ccc1CN1CCCNCCNCCCNCC1 [AMD3100]
inhibition of MPNSTs [1]: inhibit MPNSTs

CO[C@H]1C[C@@H]2CC[C@@H](C)[C@@](O)(O2)C(=O)C(=O)N2CCCC[C@H]2C(=O)O[C@H]([C@H](C)C[C@@H]2CC[C@@H](O)[C@H](OC)C2)CC(=O)[C@H](C)/C=C(\C)[C@@H](O)[C@@H](OC)C(=O)[C@H](C)C[C@H](C)/C=C/C=C/C=C/1C [rapamycin]
sMPNST cellular growth response (sMPNST cells): relatively resistant
pS6 levels (pS6 in sMPNST cells): decreased pS6 levels
inhibition of MPNSTs [1]: inhibit MPNSTs

O=c1cc(N2CCOCC2)oc2c(-c3ccccc3)cccc12 [LY294002]
pAKT inhibition (pAKT in sMPNST cells): effective pAKT inhibition
